Laboratory results from ChEMBL document CHEMBL1124180, “Asymmetric synthesis and properties of the enantiomers of the antibacterial agent 7-(3-aminopyrrolidin-1-yl)-1-(2,4-difluorophenyl)-1,4-dihydro-6- fluoro-4-oxo-1,8-naphthyridine-3-carboxylic acid hydrochloride” (J Med Chem, 1988).
Values after ≈ are worked out from the molar mass of the structure shown.

What was measured:
Parvimonas micra = assay: In vitro activity against Peptostreptococcus micros (ATCC 33270); assay type: functional
Summary of the method: (§1)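 MIC determined under anaerobic conditions on Wilkins-Chalgren agar.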

Fusobacterium = assay: In vitro activity against Fusobacterium sp.(GS-10); assay type: functional; summary of the method: as §1
Bacteroides fragilis [1] = assay: In vitro activity against Bacteroides fragilis (784); assay type: functional; summary of the method: as §1
Mus musculus [2] = assay: In vivo activity against Pseudomonas aeruginosa A5007 (100X LD50), administered po( each compound tested at 3 doses with 10 animals); assay type: functional
Summary of the method: (§2)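 Mice were challenged intraperitoneally with the organism. The compound was given orally as a total dose split into equal portions at 1 and 5 h post-infection. Three doses were used, with 10 animals per dose.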

Bacteroides fragilis [3] = assay: In vitro activity against Bacteroides fragilis (105AT25285); assay type: functional; summary of the method: as §1
Mus musculus [4] = assay: In vivo activity against Pseudomonas aeruginosa A5007 (100X LD50), administered sc ( each compound tested at 3 doses with 10 animals); assay type: functional
Summary of the method: (§3)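 Mice were challenged intraperitoneally with the organism. The compound was given subcutaneously as a total dose split into equal portions at 1 and 5 h post-infection. Three doses were used, with 10 animals per dose.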

Bacteroides fragilis [5] = assay: In vitro activity against Bacteroides fragilis (SFM2906A); assay type: functional; summary of the method: as §1
Bacteroides fragilis [6] = assay: In vitro activity against Bacteroides fragilis (SFM2975-7); assay type: functional; summary of the method: as §1
[7] = test system: Peptoniphilus asaccharolyticus; assay: In vitro activity against Peptococcus asaccharolyticus (ATCC 14963).; assay type: functional; summary of the method: as §1
Prevotella bivia = assay: In vitro activity against t Bacteroides bivius(B 6140); assay type: functional
Summary of the method: (§4)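 Anaerobic MICs measured by agar dilution on Wilkins-Chalgren agar.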

Cutibacterium acnes = assay: In vitro activity against Propionibacterium acnes (132); assay type: functional; summary of the method: as §1
Mus musculus [8] = assay: In vivo activity against Escherichia coli Juhl(100X LD50), when administered po( each compound tested at 3 doses with 10 animals); assay type: functional; summary of the method: as §2
Phocaeicola vulgatus [9] = assay: In vitro activity against Bacteroides vulgatus(792); assay type: functional; summary of the method: as §1
Prevotella disiens = assay: In vitro activity against Bacteroides disiens (ATCC 29426); assay type: functional; summary of the method: as §1
Finegoldia magna = assay: In vitro activity against Peptococcus magnus (ATCC 29328); assay type: functional; summary of the method: as §1
Mus musculus [10] = assay: In vivo activity against Escherichia coli Juhl(100X LD50), when administered sc( each compound tested at 3 doses with 10 animals); assay type: functional; summary of the method: as §3
Phocaeicola vulgatus [11] = assay: In vitro activity against Bacteroides vulgatus(SFBC 2375); assay type: functional; summary of the method: as §1
Hoylesella loescheii = assay: In vitro activity against Bacteroides loescheii (ATCC 15930).; assay type: functional; summary of the method: as §1
[12] = test system: Peptostreptococcus anaerobius; assay: In vitro activity against Peptostreptococcus anaerobius (ATCC 27337); assay type: functional; summary of the method: as §1
Fusobacterium nucleatum = assay: In vitro activity against Fusobacterium nucleatum (ATCC 25586); assay type: functional; summary of the method: as §1
Veillonella parvula = assay: In vitro activity against Veillonella parvula (ATCC 10790); assay type: functional; summary of the method: as §4
[13] = test system: Bacteroides thetaiotaomicron; assay: microbe, parasite or virus in culture; conditions: ATCC 29741
[14] = test system: Prevotella melaninogenica; assay: In vitro activity against Bacteroides melaninogenicus (ATCC 25845).; assay type: functional; summary of the method: as §1
Bacteroides fragilis [15] = assay: In vitro activity against Bacteroides fragilis (SFM2929-1); assay type: functional; summary of the method: as §1
Peptostreptococcus = assay: In vitro activity against Peptostreptococcus sp.(TB-11); assay type: functional
Summary of the method: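 MIC for anaerobic bacteria, measured on Wilkins-Chalgren agar.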

Bacteroides fragilis [16] = assay: In vitro activity against Bacteroides fragilis (UC-2); assay type: functional; summary of the method: as §1

## O=C(O)c1cn(C2CC2)c2cc(N3CCNCC3)c(F)cc2c1=O [CIPROFLOXACIN]
Parvimonas micra
  MIC: 0.5 mg/L (≈ 1.51 µM)
Fusobacterium
  MIC: 4 mg/L (≈ 12.1 µM)
Bacteroides fragilis [1]
  MIC: 4 mg/L (≈ 12.1 µM)
Mus musculus [2]
  ED50: 15.1 mg/kg
Bacteroides fragilis [3]
  MIC: 4 mg/L (≈ 12.1 µM)
Mus musculus [4]
  ED50: 4.1 mg/kg
Bacteroides fragilis [5]
  MIC: 4 mg/L (≈ 12.1 µM)
Bacteroides fragilis [6]
  MIC: 8 mg/L (≈ 24.1 µM)
[7]
  MIC: 2 mg/L (≈ 6.04 µM)
Prevotella bivia
  MIC: 2 mg/L (≈ 6.04 µM)
Cutibacterium acnes
  MIC: 2 mg/L (≈ 6.04 µM)
Mus musculus [8]
  ED50: 1.3 mg/kg
Phocaeicola vulgatus [9]
  MIC: 8 mg/L (≈ 24.1 µM)
Prevotella disiens
  MIC: 2 mg/L (≈ 6.04 µM)
Finegoldia magna
  MIC: 0.25 mg/L (≈ 0.754 µM)
Mus musculus [10]
  ED50: 0.3 mg/kg
Phocaeicola vulgatus [11]
  MIC: 8 mg/L (≈ 24.1 µM)
Hoylesella loescheii
  MIC: 8 mg/L (≈ 24.1 µM)
[12]
  MIC: 2 mg/L (≈ 6.04 µM)
Fusobacterium nucleatum
  MIC: 4 mg/L (≈ 12.1 µM)
Veillonella parvula
  MIC: 0.25 mg/L (≈ 0.754 µM)
[13]
  MIC: 32 mg/L (≈ 96.6 µM)
[14]
  MIC: 2 mg/L (≈ 6.04 µM)
Bacteroides fragilis [15]
  MIC: 8 mg/L (≈ 24.1 µM)
Peptostreptococcus
  MIC: 2 mg/L (≈ 6.04 µM)
Bacteroides fragilis [16]
  MIC: 4 mg/L (≈ 12.1 µM)
